# Measured values: PubChem BioAssay
# Activity calls are given as the source filed them.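 Rule for the calls, unless noted: active = NADPH fluorescence slope more negative than the mean of all samples by about 3 SD, 99.7% confidence; inactive = the rest.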
# What was measured:
# [1] = inhibitors of TNFa-induced NFkB p65 translocation, primary screen, imaging, HUVEC, MLSMR starter and 10KST1 sets (AID 438;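 active = inhibition above 20% together with a positive visual image hit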;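 note: compound added about 3h40 before a 20 min TNFalpha stimulation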;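 for inhibition: signal is the nuclear over cytoplasmic p65 intensity ratio per well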); settings: HUVEC TNFa-induced p65 nuclear translocation; cell count: measured here: nuclei count (cytotoxicity indicator), at 2.08 µM; inhibition: at 2 µM, stronger effect = higher value, 0% TNFa-plus-vehicle, 100% no-TNFa wells
# [2] = endothelial E-selectin expression blockers – imaging, HUVEC, immunofluorescence, MLSMR starter and 10KST1 sets, primary screen (AID 487;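 active = visually confirmed hit in the image check and inhibition above 20%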;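 for inhibition: signal is fraction of cell area covered by stained E-selectin grains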;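 for nuclei count: 100% = median nuclei count of all wells on the same plate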); settings: HUVEC TNFalpha-induced E-selectin immunofluorescence imaging, at 2 µM; inhibition: stronger effect = higher value; nuclei count: measured here: cell number, toxicity
# [3] = Primary imaging screen for DUSP6 inhibitors that restore phospho-Erk in transfected HeLa cells, chemical complementation (AID 609;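 active = compounds giving at least 50% inhibition in the cell-based MKP-3 phosphatase rescue imaging test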;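 for inhibition: phospho-Erk level distribution per well compared with pooled transfected vehicle control wells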); settings: HeLa MKP-3 transfected, phospho-Erk imaging KS statistic, at 10 µM, cells stimulated with TPA for 15 min
# [4] = target: Dual specificity protein phosphatase 6 (Homo sapiens) (UniProt Q16828); experiment: as above; settings: HeLa MKP-3 transfected, phospho-Erk imaging KS statistic; at 10 µM; stronger effect = higher value; cells stimulated with TPA for 15 min
# [5] = target: Voltage-gated potassium channel subunit beta-2 (Rattus norvegicus) (UniProt P62483); experiment: inhibitors of rat Kvbeta2 reductase activity – biochemical, NADPH fluorescence, primary screen (AID 622;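 active = fluorescence slope higher than the sample average by over 3 SD, cut at about -0.22 in these data, passing the limit was not always enough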;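 note: slope of raw intensity against log time taken from 70 to 1610 s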); settings: recombinant KvBeta, 4-cyanobenzaldehyde reduction, at 10 µM, stronger effect = higher value
# [6] = target: Voltage-gated potassium channel subunit beta-2 (Rattus norvegicus) (UniProt P62483); experiment: enhancers of rat Kvbeta2 NADPH turnover – biochemical, NADPH fluorescence, primary screen (AID 623); settings: Recombinant KvBeta, NADPH fluorescence decrease slope, 10 min; at 10 µM; stronger effect = lower value;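 note: fluorescence intensity change per second fitted from 20 to 320 s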
# [7] = target: Muscarinic acetylcholine receptor M4 (Homo sapiens) (UniProt P08173); experiment: M4-linked GIRK flux change, two-sided – cell-based, HEK293 M4/GIRK, thallium flux, BTC-AM, M4 allosteric agonist project, primary screen (AID 625;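 active = fluorescence slope after compound addition differing from the mean of all tested samples at 99.7% confidence, mostly higher but some lower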;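 note: thallium influx through GIRK channels coupled to M4 in HEK293 cells with BTC-AM dye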); settings: at 10 µM, actives lie on both sides
# In short: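 System: HEK293 cells with M4 receptor and GIRK channels | Incubation: Cells overnight at 37 °C, BTC-AM loading 1 h, reads 2 min total | Technique: Kinetic BTC-AM fluorescence sampled at 1 Hz, 10 s pre-addition baseline | Measure: Post-addition slope, 15–24 s, of baseline-normalized fluorescence | Control set: Carbachol positive, DMSO negative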
# [8] = inhibitors of larval lipid processing in zebrafish, primary screen, whole organism, PED6 fluorescence, gall bladder and intestine (AID 686;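 active = a full or partial loss of lipid-probe fluorescence in the fish gall bladder, intestine or both, judged by eye; inactive = no fluorescence loss, or compound toxic to the fish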;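 note: larvae 5 to 7 days old with five fish per well; signal comes from phospholipase A2 cleavage of quenched PED6 carried via bile; overnight exposure to compound and PED6 before scoring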); settings: Zebrafish larvae PED6 lipid processing, fluorescence scoring; screened at 20 µM (by protocol)
# In short: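 Test system – live zebrafish larvae aged 5-7 days, whole organism · Buffer or medium – E3 fish medium · Reagent – quenched phospholipase substrate PED6, 100 nM final, ingested by larvae · Doses – 20 µM single dose · Incubation – overnight compound and PED6 incubation · Technique – visual fluorescence microscopy scoring of gall bladder, gut · Read-out basis – visual per-well fluorescence inhibition score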
# [9] = loss of swimming-algae plug formation – whole organism, Chlamydomonas reinhardtii, WT vs cilia-less mutant, absorbance, 96-well, primary screen (AID 463189;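 active = inhibition at or above 50% relative to wild type and mutant plate controls; inactive = inhibition below 50%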;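 note: 0% = wild type cc124 cells in DMSO and 100% = ciliumless bld1 mutant cells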); settings: Chlamydomonas reinhardtii gravitaxis, OD600 absorbance, 2 days; at 10 µM; stronger effect = higher value
# [10] = measured here: cell density z-score
# [11] = measured here: nuclear c-Myc green intensity z-score
# [12] = measured here: nuclear pErk red intensity z-score, stronger effect = higher value
# Sequence of Muscarinic acetylcholine receptor M4 (Homo sapiens) (P08173 whole entry, looked up): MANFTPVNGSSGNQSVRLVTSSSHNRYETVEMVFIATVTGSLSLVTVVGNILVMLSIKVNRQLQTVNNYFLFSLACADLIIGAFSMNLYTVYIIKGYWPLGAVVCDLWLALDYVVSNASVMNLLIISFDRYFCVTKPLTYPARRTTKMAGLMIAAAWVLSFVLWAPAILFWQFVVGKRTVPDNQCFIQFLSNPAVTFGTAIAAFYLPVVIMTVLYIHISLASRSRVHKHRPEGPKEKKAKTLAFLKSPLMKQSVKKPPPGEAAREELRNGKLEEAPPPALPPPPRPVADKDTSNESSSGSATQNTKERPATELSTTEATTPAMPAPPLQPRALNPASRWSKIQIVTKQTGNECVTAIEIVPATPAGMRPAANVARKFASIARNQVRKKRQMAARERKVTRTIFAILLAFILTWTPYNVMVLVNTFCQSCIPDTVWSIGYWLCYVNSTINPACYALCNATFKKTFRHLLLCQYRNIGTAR
# Sequence of Dual specificity protein phosphatase 6 (Homo sapiens) (Q16828 whole entry, looked up): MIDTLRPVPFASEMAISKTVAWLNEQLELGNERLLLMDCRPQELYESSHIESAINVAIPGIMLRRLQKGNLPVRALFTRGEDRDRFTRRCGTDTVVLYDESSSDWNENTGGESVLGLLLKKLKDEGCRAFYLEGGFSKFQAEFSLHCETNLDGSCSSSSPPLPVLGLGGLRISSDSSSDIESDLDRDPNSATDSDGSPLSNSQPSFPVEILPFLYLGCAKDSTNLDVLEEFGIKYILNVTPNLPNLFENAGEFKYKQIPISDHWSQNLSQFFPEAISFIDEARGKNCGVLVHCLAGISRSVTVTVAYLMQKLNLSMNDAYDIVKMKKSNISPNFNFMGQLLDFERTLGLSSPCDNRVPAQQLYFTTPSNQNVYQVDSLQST
# Sequence of Voltage-gated potassium channel subunit beta-2 (Rattus norvegicus) (P62483 whole entry, looked up): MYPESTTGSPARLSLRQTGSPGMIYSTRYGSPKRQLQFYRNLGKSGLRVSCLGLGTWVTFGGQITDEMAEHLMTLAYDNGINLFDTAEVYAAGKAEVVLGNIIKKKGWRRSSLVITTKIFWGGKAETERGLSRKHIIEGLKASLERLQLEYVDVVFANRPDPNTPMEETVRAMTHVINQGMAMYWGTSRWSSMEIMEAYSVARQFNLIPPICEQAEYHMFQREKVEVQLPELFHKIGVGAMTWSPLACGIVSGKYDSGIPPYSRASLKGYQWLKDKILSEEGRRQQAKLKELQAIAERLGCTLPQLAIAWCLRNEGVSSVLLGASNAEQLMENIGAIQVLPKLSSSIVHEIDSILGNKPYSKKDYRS
SMILES,cell count [1],inhibition [1],inhibition [2],nuclei count [2],"z-score [3, 10]","z-score [3, 11]","z-score [3, 12]",inhibition [4],fluorescence slope [5],NADPH fluorescence slope [6],fluorescence slope [7],outcome [8],inhibition [9]
CCCc1cc(NCCCCO)n2c(nc3ccccc32)c1C#N,484,-2.4% (inactive),-67.8% (inactive),112%,-0.769,-0.182,0.272,21.8% (inactive),-0.238 (inactive),-2.1e-05 (inactive),0.00464 (inactive),inactive,26.9% (inactive)
CC1(C)Cc2c(C#N)c(SCC(=O)c3ccccc3)nc(N3CCOCC3)c2CS1,567,-9.1% (inactive),-119% (inactive),93.2%,0.0433,-1.53,0.585,5.42% (inactive),-0.491 (inactive),1.6e-05 (inactive),0.00928 (inactive),inactive,34.2% (inactive)
CCC(NC(=O)Nc1nccs1)(C(F)(F)F)C(F)(F)F,600,-9% (inactive),21.5% (inactive),89%,0.356,1.04,-0.804,-11.4% (inactive),-0.475 (inactive),-3.1e-05 (inactive),0.0066 (inactive),inactive,-12.6% (inactive)
C=CCc1cccc(/C=N/n2cnnc2)c1O,534,-6.9% (inactive),-121% (inactive),136%,-0.238,0.5,-0.321,13.4% (inactive),-0.446 (inactive),-0.00012 (inactive),0.00478 (inactive),inactive,-8.96% (inactive)
CC1(C)Cc2ccccc2-c2c1c(=O)n(-c1ccccc1)c1nnnn21,624,8.6% (inactive),-45% (inactive),92.5%,0.648,-0.29,-0.398,4.72% (inactive),-0.51 (inactive),-1.7e-05 (inactive),0.00444 (inactive),inactive,13.9% (inactive)
COC(=O)c1[nH]c(C)c(/C(O)=C2\C(=O)C(=O)N(CCN3CCOCC3)C2c2ccccc2OC)c1C (stereo unspecified),610,-6% (inactive),-13.3% (inactive),168%,-1.87,0.251,-0.629,-7.28% (inactive),-0.491 (inactive),-0.000142 (inactive),0.00635 (inactive),inactive,5.11% (inactive)
Cc1cc(/C=N/n2cnnc2)c(C)n1-c1ccc2c(c1)OCO2,374,0.6% (inactive),-13.7% (inactive),97.4%,-1.04,0.298,0.807,14% (inactive),-0.569 (inactive),-6.1e-05 (inactive),0.00571 (inactive),inactive,-15.4% (inactive)
Cc1ccc2[nH]c3c(c2c1)CN(C(=O)CN1CC(C)OC(C)C1)CC3 (stereo unspecified),409,-6.9% (inactive),-299% (inactive),169%,1.01,0.157,-0.0941,3.42% (inactive),-0.466 (inactive),-0.000107 (inactive),0.00334 (inactive),inactive,26.6% (inactive)
COC(=O)c1cc(Br)c(=O)n(Cc2ccco2)c1,518,-0.8% (inactive),34.7% (inactive),159%,-0.341,0.91,-1.02,1.9e-07% (inactive),-0.411 (inactive),-3.2e-05 (inactive),0.00519 (inactive),inactive,-6.69% (inactive)
O=C(NCc1ccccn1)c1ccc(=O)oc1,758,8.2% (inactive),-1.5% (inactive),151%,0.015,0.178,-0.703,-3.95% (inactive),-0.48 (inactive),-4.4e-05 (inactive),0.00585 (inactive),inactive,17.3% (inactive)
N#Cc1nc(-c2ccc(F)cc2)oc1N1CCCC1,706,-7.6% (inactive),24.6% (inactive),148%,1.01,1.06,0.859,9.07% (inactive),-0.348 (inactive),-9.4e-06 (inactive),0.0076 (inactive),inactive,-3.17% (inactive)
COc1ccc(C2Nc3ccccc3C(=O)N2Cc2ccco2)cc1CN1C(=O)c2ccccc2C1=O (stereo unspecified),691,-6.9% (inactive),20.3% (inactive),132%,0.751,-1.72,0.41,9.07% (inactive),-0.461 (inactive),-4.4e-05 (inactive),0.00497 (inactive),inactive,8.71% (inactive)
Cc1cc2c(c(=O)o1)C(CC(C)C)C(C#N)=C(N)O2 (stereo unspecified),703,2% (inactive),-144% (inactive),167%,-0.228,-0.296,-0.119,-1.12% (inactive),-0.436 (inactive),-5.8e-05 (inactive),0.00457 (inactive),inactive,3.4% (inactive)
CC(NC(=O)Nc1ncccn1)(C(F)(F)F)C(F)(F)F,705,-8.4% (inactive),-9.7% (inactive),107%,-2.34,2.27,-1.54,3.97% (inactive),-0.481 (inactive),-0.000112 (inactive),0.00693 (inactive),inactive,-10.4% (inactive)
CCCCCSc1nc(N2CCOCC2)c2c(c1C#N)CC(C)(C)OC2,527,-4.1% (inactive),47.4% (inactive),82.5%,-0.00236,0.148,-1.7,-11.4% (inactive),-0.426 (inactive),1.5e-05 (inactive),0.00771 (inactive),inactive,16.6% (inactive)
Cn1c(=O)[nH]c(=O)c2c1nc(Br)n2CCSc1nnnn1-c1ccccc1,639,0.9% (inactive),-40.4% (inactive),177%,-0.541,-0.392,1.24,3.42% (inactive),-0.384 (inactive),-4e-05 (inactive),0.00586 (inactive),inactive,27.6% (inactive)
CCn1c(SCC(=O)NCc2ccco2)nnc1-c1ccc(N)cc1,669,-1% (inactive),19.4% (inactive),189%,-0.439,0.193,-0.177,-3.95% (inactive),-0.491 (inactive),-4.4e-05 (inactive),0.00557 (inactive),inactive,6.36% (inactive)
CN(C)CCCN1C(=O)C(=O)/C(=C(/O)c2ccccc2)C1c1ccccn1 (stereo unspecified),473,-8.2% (inactive),-97.3% (inactive),158%,1.03,-1.2,0.352,1.04% (inactive),-0.486 (inactive),-6.1e-05 (inactive),0.00459 (inactive),inactive,10.1% (inactive)
CCc1nc(N2CCN(C(=O)c3ccccc3)CC2)c(C#N)c2c1COC(C)(C)C2,548,2% (inactive),-77.4% (inactive),113%,-0.584,0.135,0.894,3.42% (inactive),-0.474 (inactive),6.5e-05 (inactive),0.00455 (inactive),inactive,5.51% (inactive)
CC(C)COc1ccc(C(=O)NC(CC(C)C)C(=O)O)cc1 (stereo unspecified),649,9.2% (inactive),-19.5% (inactive),84.1%,-0.492,0.0237,0.136,-13.3% (inactive),-0.484 (inactive),-4.8e-05 (inactive),0.00574 (inactive),inactive,25.1% (inactive)
CCc1ccc(NC(=O)CSC2=C(C#N)C(c3ccc4c(c3)OCO4)CC(=O)N2)cc1 (stereo unspecified),599,-14% (inactive),41.8% (inactive),91.1%,1.39,-1.52,-0.214,22.7% (inactive),-0.491 (inactive),-4.6e-05 (inactive),0.00667 (inactive),inactive,-5% (inactive)
Cc1ccc(-c2nn(CCC(=O)NCC3CCCO3)c(=O)c3ccccc23)cc1 (stereo unspecified),465,-2.6% (inactive),-99.3% (inactive),155%,-0.415,0.704,-0.137,-7.28% (inactive),-0.422 (inactive),-5.3e-05 (inactive),0.0051 (inactive),inactive,-0.115% (inactive)
CCCCSc1nc(N)c(C#N)c(-c2cccs2)c1C#N,652,-3.4% (inactive),-1.9% (inactive),141%,1.43,0.907,-0.946,-4.7% (inactive),-0.432 (inactive),-1.7e-05 (inactive),0.00886 (inactive),inactive,-8.35% (inactive)
COc1ccc(-c2nc3c(Br)c(N)c(Br)cc3o2)cc1,497,-7.6% (inactive),-77.2% (inactive),140%,0.844,-1.44,0.173,-1.98% (inactive),-0.404 (inactive),-2.1e-05 (inactive),0.0064 (inactive),inactive,14.6% (inactive)
O=C1NCC(COCC2CC=CCC2)O1 (stereo unspecified),574,-4% (inactive),50.9% (inactive),136%,0.151,-0.463,-0.815,19.4% (inactive),-0.408 (inactive),-2.8e-05 (inactive),0.0053 (inactive),inactive,41.8% (inactive)
O=C1CC(c2ccccc2)n2nc(N3C(=O)c4ccccc4C3=O)nc2N1 (stereo unspecified),397,3% (inactive),-72.9% (inactive),114%,0.561,0.157,-0.686,2.71% (inactive),-0.441 (inactive),-1.7e-05 (inactive),0.00457 (inactive),inactive,21.6% (inactive)
COc1ccccc1C1CC(c2ccc(Cl)cc2)Nc2nc(N)nn21 (stereo unspecified),404,0% (inactive),-104% (inactive),146%,-0.136,-0.282,-0.582,11.9% (inactive),-0.459 (inactive),-0.000104 (inactive),0.00483 (inactive),inactive,-3.22% (inactive)
